Measurements reported in the array DNA melting data of Ke et al. (doi:10.1101/2024.01.08.574731).

How the values were obtained:
[1] = melting temperature; fluorescence melt of hairpins on a sequencing array, two-state fit, raised by 9.35 °C to match UV melts; settings: sodium 0.088 M
How it was run: (§1)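 Cy3 fluorescence of library hairpins on a sequenced MiSeq flow cell, with annealed Cy3 and quencher oligos, was imaged in 50 mM Na-HEPES pH 8.0, 25 mM NaCl in 2.5 °C steps up to 60 °C. Signals were normalised to pre-quench Cy3 and to control variants. Melting temperature and folding enthalpy came from bootstrapped two-state fits, inverse-variance combined over four replicates. Fitted temperatures were raised by 9.35 °C to match UV melts.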

[2] = folding enthalpy; higher = less favourable; fluorescence melt of hairpins on a sequencing array, two-state fit; settings: sodium 0.088 M
How it was run: as §1

Sequence | Tm [1] [°C] | folding enthalpy [2] [kcal/mol]
GGAAGCGAAAGCTTCTCC ((((((....)))..))) | 53.3 | -9.47
GGAAGGCGAAAGCCGTCC (((.(((....))).))) | 58 | -15.5
GGAAGGCGAAAGCCTCC (((.(((....)))))) | 56.9 | -14.1
GGAAGGGGAAACCCTTTC (.(((((....))))).) | 44.7 | -24.2
GGAAGGTCGAAAGACTCC (((..(((....)))))) | 33.1 | -13.8
GGAATACGAAAGTACTCC (((.(((....))).))) | 39.5 | -27.4
GGAATAGAAATATTCC ((((((....)))))) | 41.7 | -29.3
GGAATAGGAAACTATCCC ((.((((....)))).)) | 28 | -10.9
GGAATATCGAAAGATTCC (((..(((....)))))) | 33.3 | -20
GGAATCGAAAGATACTCC ((((((....)))..))) | 24.7 | -9.63
GGAATCGAAAGATATTCC ((((((....)))..))) | 29.7 | -16
GGAATCGAAAGATCTCC ((((((....))).))) | 30.8 | -18.4
GGAATCGAAAGATGTCC ((((((....))).))) | 32.5 | -15.6
GGAATCGAAAGATTGTCC ((((((....)))..))) | 27.2 | -11.1
GGAATCGGAAACGATCCC ((.((((....)))).)) | 45.5 | -25.9
GGAATCTCGAAAGAGTCC (((..(((....)))))) | 33.2 | -18.4
GGAATGCGAAAGCATCC (((.(((....)))))) | 55.5 | -15.9
GGAATGGCGAAAGCCTCC (((..(((....)))))) | 36.7 | -10.2
GGAATGGGAAACCATCCC ((.((((....)))).)) | 38.6 | -24
GGAATGGGAAACTATTCC (((((.(....).))))) | 42.3 | -25.9
GGAATTCCGAAAGGATCC (((..(((....)))))) | 28 | -10.9
GGAATTCGAAAGAACTCC (((.(((....))).))) | 36.4 | -28.1
GGAATTGGAAACAATTTC (.(((((....))))).) | 39.5 | -32.8

Sequence | Tm [1] [°C] | folding enthalpy [2] [kcal/mol]
GGACAAACGAAAGTTTCC (((..(((....)))))) | 25.4 | -9.9
GGACAACCGAAAGGTTCC (((..(((....)))))) | 29.4 | -10.9
GGACAACGAAAGTTATCC (((.(((....))).))) | 40 | -29.4
GGACAACGAAAGTTTCC (((.(((....)))))) | 38.3 | -20.1
GGACACGAAAGTGAGTCC ((((((....)))..))) | 44.8 | -21
GGACACGAAAGTGATTCC ((((((....)))..))) | 31.7 | -14.7
GGACACGAAAGTGCGTCC ((((((....)))..))) | 40.5 | -18.2
GGACACGAAAGTGGCTCC ((((((....)))..))) | 49 | -11.8
GGACACGAAAGTGTGTCC ((((((....)))..))) | 55.5 | -30.6
GGACAGACGAAAGTCTCC (((..(((....)))))) | 30.4 | -10.2
GGACATGGAAACATGTTC (.(((((....))))).) | 47.4 | -27.6
GGACCAGGAAACTGGTTC (.(((((....))))).) | 51.8 | -24.6
GGACCCCCGAAAGGGTCC (((..(((....)))))) | 62.1 | -34.8
GGACCCCGAAAGGGTTCC (((.(((....))).))) | 52.5 | -23.2
GGACCCGAAAGGGAATCC ((((((....)))..))) | 34.6 | -16.7
GGACCCGAAAGGGACTCC ((((((....)))..))) | 54 | -13
GGACCCGAAAGGGCATCC ((((((....)))..))) | 34.2 | -11.7
GGACCCGAAAGGGGCTCC ((((((....)))..))) | 56.5 | -9.41
GGACCCGGAAACGGACCC ((..(((....)))..)) | 32.7 | -13.8
GGACCGCCGAAAGGCTCC (((..(((....)))))) | 32.2 | -10
GGACCTGAAAAGGTCC ((((((....)))))) | 68.2 | -34.4
GGACGACGAAAGTCCTCC (((.(((....))).))) | 45.4 | -19.4
GGACGAGGAAACTCATCC (((.(((....))).))) | 36.7 | -27.4
